ChEMBL document CHEMBL3868616, “Synthesis and biological evaluation of hesperetin derivatives as agents inducing apoptosis” (2017)
Activity calls are given as the source filed them. The rule behind the calls is not given here.

Key:
[1] = Anticlonogenic activity in human HCT116 cells after 6 days by crystal violet staining based assay; type: functional; conditions: HCT-116, 144 h
How it was run: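 HCT116 colon cancer cells, long-term clonogenic survival assay. Compound exposure for six days at 0, 5, 10 and 20 µM (results section also lists 40 µM). Colonies stained with 0.1% crystal violet and quantified by densitometry. GI50 computed from the concentration–response data.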

[2] = Cytotoxicity against human HCT116 cells assessed as decrease in cell viability at 80 uM after 24 hrs by CCK-8 assay; type: functional, HCT-116
How it was run: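 HCT116 cells seeded at 5 × 10^3 per well and treated 24 h at 10, 20, 40, 80 and 100 µM. Viability read with CCK-8 as absorbance at 450 nm. Compared with vehicle by one-way ANOVA followed by Sidak's multiple comparisons test.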

HCT-116 [3] = assay: Induction of apoptosis in human HCT116 cells assessed as viable cells at 50 uM after 24 hrs by FITC-annexin V/propidium iodide staining based fluorescence assay (reference value: 90%); type: functional; conditions: HCT-116, 24 h, read-out: Activity
HCT-116 [4] = assay: Induction of apoptosis in human HCT116 cells assessed as early apoptotic cells at 50 uM after 24 hrs by FITC-annexin V/propidium iodide staining based fluorescence assay (reference value: 6%); type: functional
HCT-116 [5] = assay: Induction of apoptosis in human HCT116 cells assessed as late apoptotic cells at 50 uM after 24 hrs by FITC-annexin V/propidium iodide staining based fluorescence assay (reference value: 3%); type: functional
HCT-116 [6] = assay: Induction of apoptosis in human HCT116 cells assessed as necrotic cells at 50 uM after 24 hrs by FITC-annexin V/propidium iodide staining based fluorescence assay (reference value: 2%); type: functional
[7] = biological target: Mitogen-activated protein kinase 8 (Homo sapiens) (UniProt P45983); assay: Increase in JNK1 phosphorylation at Thr183/Tyr185 residues in human HCT116 cells at 50 to 200 uM after 12 hrs by Western blot analysis; type: cell-based; conditions: HCT-116
How it was run: (§1)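 HCT116 cells exposed to 0, 50, 100 or 200 µM for 1 and 12 h. Whole-cell lysates immunoblotted with an antibody specific for phospho-JNK1/2 (Thr183/Tyr185), with GAPDH as the internal loading control.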

[8] = biological target: Mitogen-activated protein kinase 9 (Homo sapiens) (UniProt P45984); assay: Increase in JNK2 phosphorylation at Thr183/Tyr185 residues in human HCT116 cells at 50 to 200 uM after 12 hrs by Western blot analysis; type: cell-based; conditions: HCT-116; how it was run: as §1
HCT-116 [9] = assay: Induction of apoptosis in human HCT116 cells assessed as increase in caspase-9 cleavage at 50 uM by immuno blot analysis; type: functional, cell-based; conditions: TDE = time-dependent effect
How it was run: (§2)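 HCT116 cells exposed to 50 µM for 0, 12 and 24 h. Total cell lysates immunoblotted with antibodies against cleaved caspase-9, cleaved caspase-3 and PARP.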

HCT-116 [10] = assay: Induction of apoptosis in human HCT116 cells assessed as increase in caspase-3 cleavage at 50 uM by immuno blot analysis; type: functional, cell-based; conditions: TDE = time-dependent effect; how it was run: as §2
HCT-116 [11] = assay: Induction of apoptosis in human HCT116 cells assessed as increase in PARP cleavage at 50 uM measured up to 24 hrs by immuno blot analysis; type: functional, cell-based; how it was run: as §2
[12] = biological target: Mitogen-activated protein kinase 8 (Homo sapiens) (UniProt P45983); assay: Increase in JNK1 phosphorylation at Thr183/Tyr185 residues in human HCT116 cells at 50 to 200 uM measured up to 1 hr by Western blot analysis; type: cell-based; conditions: HCT-116; how it was run: as §1
[13] = biological target: Mitogen-activated protein kinase 9 (Homo sapiens) (UniProt P45984); assay: Increase in JNK2 phosphorylation at Thr183/Tyr185 residues in human HCT116 cells at 50 to 200 uM measured up to 1 hr by Western blot analysis; type: cell-based; conditions: HCT-116; how it was run: as §1
[14] = biological target: Mitogen-activated protein kinase 8 (Homo sapiens) (UniProt P45983); assay: Increase in JNK1 phosphorylation at Thr183/Tyr185 residues in human HCT116 cells at 50 to 200 uM measured up to 12 hrs by Western blot analysis; type: cell-based; conditions: HCT-116; how it was run: as §1
[15] = biological target: Mitogen-activated protein kinase 9 (Homo sapiens) (UniProt P45984); assay: Increase in JNK2 phosphorylation at Thr183/Tyr185 residues in human HCT116 cells at 50 to 200 uM measured up to 12 hrs by Western blot analysis; type: cell-based; conditions: HCT-116; how it was run: as §1

Sequence of Mitogen-activated protein kinase 9 (Homo sapiens) (P45984 whole entry, looked up): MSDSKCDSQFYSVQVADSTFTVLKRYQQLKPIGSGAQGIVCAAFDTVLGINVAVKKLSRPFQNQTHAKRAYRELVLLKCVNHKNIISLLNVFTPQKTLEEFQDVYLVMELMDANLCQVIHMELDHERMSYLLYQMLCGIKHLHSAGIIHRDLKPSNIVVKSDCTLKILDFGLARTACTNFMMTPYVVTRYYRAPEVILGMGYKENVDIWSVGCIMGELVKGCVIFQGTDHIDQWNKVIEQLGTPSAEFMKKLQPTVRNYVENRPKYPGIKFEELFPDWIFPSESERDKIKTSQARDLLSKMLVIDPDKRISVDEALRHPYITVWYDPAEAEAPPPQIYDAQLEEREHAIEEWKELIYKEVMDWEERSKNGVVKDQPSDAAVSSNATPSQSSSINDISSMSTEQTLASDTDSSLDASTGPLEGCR
Sequence of Mitogen-activated protein kinase 8 (Homo sapiens) (P45983 whole entry): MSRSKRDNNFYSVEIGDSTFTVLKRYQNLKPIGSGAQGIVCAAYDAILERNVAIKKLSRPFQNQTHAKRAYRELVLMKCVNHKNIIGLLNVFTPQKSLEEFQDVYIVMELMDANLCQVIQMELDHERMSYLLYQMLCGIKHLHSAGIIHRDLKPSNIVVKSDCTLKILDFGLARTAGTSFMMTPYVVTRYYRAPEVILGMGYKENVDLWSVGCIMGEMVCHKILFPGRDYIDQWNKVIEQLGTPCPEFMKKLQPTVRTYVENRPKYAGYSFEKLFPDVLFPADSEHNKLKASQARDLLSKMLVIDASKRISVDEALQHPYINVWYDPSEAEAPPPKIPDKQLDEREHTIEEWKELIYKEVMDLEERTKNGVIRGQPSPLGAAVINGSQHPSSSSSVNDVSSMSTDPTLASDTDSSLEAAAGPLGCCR

COc1ccc([C@@H]2CC(=O)c3c(O)cc(OC(=O)c4ccccc4C)cc3O2)cc1O
GI50 [1]: 22.9 µM

COc1ccc([C@@H]2CC(=O)c3c(O)cc(OC(=O)C(C)(C)C)cc3O2)cc1O
GI50 [1]: 31.5 µM

COc1ccc([C@@H]2CC(=O)c3c(O)cc(O)cc3O2)cc1O [HESPERETIN]
GI50 [1]: 36.1 µM | Activity [2]: 15% | viability at 50 µM (HCT-116 [3]): 88% | Activity (HCT-116 [4]): 9% | Activity (HCT-116 [5]): 2% | Activity (HCT-116 [6]): 0% | Activity [7]: Active | Activity [8]: Active

COc1ccc([C@@H]2CC(=O)c3c(O)cc(OC(=O)Cc4ccccc4)cc3O2)cc1OC(=O)Cc1ccccc1
GI50 [1]: 63.9 µM

COc1ccc([C@@H]2CC(=O)c3c(O)cc(OC(=O)c4ccccc4C)cc3O2)cc1OC(=O)c1ccccc1C
GI50 [1]: 48.7 µM

COc1ccc([C@@H]2CC(=O)c3c(O)cc(OC(=O)c4ccc(C)cc4)cc3O2)cc1OC(=O)c1ccc(C)cc1
GI50 [1]: 71.7 µM

C/C=C/C(=O)Oc1cc(O)c2c(c1)O[C@H](c1ccc(OC)c(O)c1)CC2=O
GI50 [1]: 16.9 µM

COc1ccc([C@@H]2CC(=O)c3c(O)cc(OC(=O)c4ccccc4)cc3O2)cc1OC(=O)c1ccccc1
GI50 [1]: 46 µM

COc1ccc([C@@H]2CC(=O)c3c(O)cc(OC(=O)/C=C/c4ccccc4)cc3O2)cc1OC(=O)/C=C/c1ccccc1
GI50 [1]: 21 µM

CCCC(=O)Oc1cc(O)c2c(c1)O[C@H](c1ccc(OC)c(O)c1)CC2=O
GI50 [1]: 12 µM | Activity [2]: 50% | viability at 50 µM (HCT-116 [3]): 55% | Activity (HCT-116 [4]): 39% | Activity (HCT-116 [5]): 5% | Activity (HCT-116 [6]): 0% | Activity (HCT-116 [9]): Tde | Activity (HCT-116 [10]): Tde | Activity (HCT-116 [11]): Active | Activity [12]: Active | Activity [13]: Active | Activity [14]: Active | Activity [15]: Active

COc1ccc(C(=O)Oc2cc(O)c3c(c2)O[C@H](c2ccc(OC)c(OC(=O)c4ccc(OC)cc4)c2)CC3=O)cc1
GI50 [1]: 35.7 µM

CCCC(=O)Oc1cc(O)c2c(c1)O[C@H](c1ccc(OC)c(OC(=O)CCC)c1)CC2=O
GI50 [1]: 13.2 µM

COc1ccc([C@@H]2CC(=O)c3c(O)cc(OC(=O)c4ccccc4)cc3O2)cc1O
GI50 [1]: 16.5 µM
